Laboratory results: ChEMBL document CHEMBL1629491, “Post Groebke-Blackburn multicomponent protocol: synthesis of new polyfunctional imidazo[1,2-a]pyridine and imidazo[1,2-a]pyrimidine derivatives as potential antimicrobial agents” (2010)
≈ marks a conversion by molar mass, not a printed value.

Key:
Type in all cases: functional
Escherichia coli = test: Antimicrobial activity against Escherichia coli after 24 hrs […]
Outline: (§1)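 Broth microdilution MIC. Bacteria were grown in Luria broth (1% tryptone, 0.5% yeast extract, 0.5% NaCl, pH 7.2) at 37 °C for 24 h. Mid-log cultures were read at OD540 and diluted to OD 0.004 (5 × 10⁵ CFU/mL) before inoculation. Compounds in DMSO were given as eleven twofold serial dilutions, and plates were incubated at 37 °C for 24 h. MIC was the lowest concentration with no visible growth by turbidity. Cefixime, amoxicillin and vancomycin were the positive controls.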

Pseudomonas aeruginosa = test: Antimicrobial activity against Pseudomonas aeruginosa after 24 hrs […]; outline: as §1
Klebsiella aerogenes = test: Antimicrobial activity against Enterobacter aerogenes after 24 hrs […]; outline: as §1
Staphylococcus aureus = test: Antimicrobial activity against Staphylococcus aureus after 24 hrs […]; outline: as §1
Enterococcus faecalis = test: Antimicrobial activity against Enterococcus faecalis after 24 hrs […]; outline: as §1
Priestia megaterium = test: Antimicrobial activity against Bacillus megaterium after 24 hrs […]; outline: as §1

MIC (Escherichia coli) [µg/mL]	MIC (Pseudomonas aeruginosa) [µg/mL]	MIC (Klebsiella aerogenes) [µg/mL]	MIC (Staphylococcus aureus) [µg/mL]	MIC (Enterococcus faecalis) [µg/mL]	MIC (Priestia megaterium) [µg/mL]	SMILES
11.3 (≈ 21.5 µM)	14.5 (≈ 27.6 µM)	12.8 (≈ 24.5 µM)	10.3 (≈ 19.6 µM)	13.4 (≈ 25.4 µM)	17.5 (≈ 33.4 µM)	O=[N+]([O-])c1ccc2nc(-c3ccc4nc(-c5ccc(Br)cc5)c(Nc5ccccc5)n4c3)[nH]c2c1
34.8 (≈ 68.5 µM)	45.4 (≈ 89.5 µM)	57.3 (≈ 113 µM)	54.9 (≈ 108 µM)	46.5 (≈ 91.6 µM)	65.5 (≈ 129 µM)	Cc1ccc(-c2nc3ccc(-c4nc5ccc(Oc6ccccc6)cc5[nH]4)cn3c2Nc2ccccc2)cc1
3.18 (≈ 6.43 µM)	5.22 (≈ 10.6 µM)	7.15 (≈ 14.5 µM)	5.11 (≈ 10.3 µM)	6.28 (≈ 12.7 µM)	14 (≈ 28.2 µM)	Cc1ccc(-c2nc3ccc(-c4nc5ccc(Br)cc5[nH]4)cn3c2Nc2ccccc2)cc1
2.15 (≈ 4.31 µM)	3.44 (≈ 6.9 µM)	2.05 (≈ 4.11 µM)	1.51 (≈ 3.03 µM)	5.23 (≈ 10.5 µM)	10.2 (≈ 20.6 µM)	Fc1ccc2nc(-c3ccc4nc(-c5ccc(Br)cc5)c(Nc5ccccc5)n4c3)[nH]c2c1
10.7 (≈ 20.9 µM)	12.4 (≈ 24.3 µM)	11.5 (≈ 22.6 µM)	12.1 (≈ 23.7 µM)	15.3 (≈ 29.9 µM)	21.6 (≈ 42.2 µM)	Fc1ccc2nc(-c3ccc4nc(-c5ccc(Oc6ccccc6)cc5)c(Nc5ccccc5)n4c3)[nH]c2c1
31.8 (≈ 55.6 µM)	41.1 (≈ 71.8 µM)	58.5 (≈ 102 µM)	56.2 (≈ 98.1 µM)	44.7 (≈ 78.1 µM)	58.7 (≈ 102 µM)	Brc1ccc(-c2nc3ccc(-c4nc5ccc(Oc6ccccc6)cc5[nH]4)cn3c2Nc2ccccc2)cc1
10.3 (≈ 20.9 µM)	13.4 (≈ 27 µM)	11.8 (≈ 23.8 µM)	9.51 (≈ 19.2 µM)	13.6 (≈ 27.6 µM)	18.6 (≈ 37.6 µM)	Cc1ccc2nc(-c3ccc4nc(-c5ccc(Br)cc5)c(Nc5ccccc5)n4c3)[nH]c2c1
1.33 (≈ 2.54 µM)	2.12 (≈ 4.04 µM)	1.55 (≈ 2.96 µM)	0.72 (≈ 1.37 µM)	3.17 (≈ 6.05 µM)	8.34 (≈ 15.9 µM)	Fc1ccc(-c2cnc(-c3ccc4nc(-c5ccc(Br)cc5)c(Nc5ccccc5)n4c3)[nH]2)cc1
12.2 (≈ 20.4 µM)	11.8 (≈ 19.7 µM)	10.7 (≈ 17.9 µM)	10.2 (≈ 17.1 µM)	13.7 (≈ 22.9 µM)	19.9 (≈ 33.2 µM)	Brc1ccc(-c2cnc(-c3ccc4nc(-c5ccc(Oc6ccccc6)cc5)c(Nc5ccccc5)n4c3)[nH]2)cc1
1.42 (≈ 2.63 µM)	2.52 (≈ 4.66 µM)	1.17 (≈ 2.16 µM)	0.93 (≈ 1.72 µM)	2.96 (≈ 5.47 µM)	9.13 (≈ 16.9 µM)	Clc1ccc(-c2cnc(-c3ccc4nc(-c5ccc(Br)cc5)c(Nc5ccccc5)n4c3)[nH]2)cc1
33.3 (≈ 55.6 µM)	44.3 (≈ 74 µM)	53.4 (≈ 89.2 µM)	58.4 (≈ 97.5 µM)	39.6 (≈ 66.2 µM)	53.2 (≈ 88.8 µM)	Brc1ccc(-c2nc3ccc(-c4ncc(-c5ccc(Oc6ccccc6)cc5)[nH]4)cn3c2Nc2ccccc2)cc1
1.11 (≈ 2.11 µM)	2.43 (≈ 4.62 µM)	0.85 (≈ 1.61 µM)	0.51 (≈ 0.969 µM)	1.57 (≈ 2.98 µM)	4.97 (≈ 9.44 µM)	Fc1ccc(-c2nnc(-c3ccc4nc(-c5ccc(Br)cc5)c(Nc5ccccc5)n4c3)o2)cc1
11.7 (≈ 21.7 µM)	9.64 (≈ 17.9 µM)	8.42 (≈ 15.6 µM)	11.1 (≈ 20.6 µM)	12.6 (≈ 23.3 µM)	17.4 (≈ 32.3 µM)	Fc1ccc(-c2nnc(-c3ccc4nc(-c5ccc(Oc6ccccc6)cc5)c(Nc5ccccc5)n4c3)o2)cc1
13.4 (≈ 27.5 µM)	12.6 (≈ 25.7 µM)	10.2 (≈ 20.8 µM)	9.85 (≈ 20.2 µM)	11.4 (≈ 23.3 µM)	15.5 (≈ 31.7 µM)	Cc1ccc(-c2nc3ccc(-c4nnc(-c5ccc([N+](=O)[O-])cc5)o4)cn3c2Nc2ccccc2)cc1
12.4 (≈ 23.7 µM)	10.2 (≈ 19.5 µM)	11.3 (≈ 21.6 µM)	12.3 (≈ 23.5 µM)	11.8 (≈ 22.6 µM)	16.6 (≈ 31.7 µM)	Cc1ccc(-c2nnc(-c3ccc4nc(-c5ccc(Br)cc5)c(Nc5ccccc5)n4c3)o2)cc1
7.37 (≈ 13.3 µM)	5.45 (≈ 9.85 µM)	4.12 (≈ 7.45 µM)	6.36 (≈ 11.5 µM)	8.22 (≈ 14.9 µM)	12.7 (≈ 23 µM)	O=[N+]([O-])c1ccc(-c2nnc(-c3ccc4nc(-c5ccc(Br)cc5)c(Nc5ccccc5)n4c3)o2)cc1

MIC (Escherichia coli) [µg/mL]	MIC (Pseudomonas aeruginosa) [µg/mL]	MIC (Klebsiella aerogenes) [µg/mL]	MIC (Staphylococcus aureus) [µg/mL]	MIC (Enterococcus faecalis) [µg/mL]	MIC (Priestia megaterium) [µg/mL]	SMILES
2.29 (≈ 4.59 µM)	2.85 (≈ 5.71 µM)	2.25 (≈ 4.51 µM)	1.23 (≈ 2.46 µM)	6.64 (≈ 13.3 µM)	11.7 (≈ 23.5 µM)	Fc1ccc2nc(-c3cnc4nc(-c5ccc(Br)cc5)c(Nc5ccccc5)n4c3)[nH]c2c1
2.78 (≈ 5.39 µM)	2.55 (≈ 4.94 µM)	2.75 (≈ 5.33 µM)	1.84 (≈ 3.57 µM)	5.87 (≈ 11.4 µM)	13.7 (≈ 26.6 µM)	Clc1ccc2nc(-c3cnc4nc(-c5ccc(Br)cc5)c(Nc5ccccc5)n4c3)[nH]c2c1
3.44 (≈ 7.92 µM)	4.72 (≈ 10.9 µM)	6.18 (≈ 14.2 µM)	6.32 (≈ 14.5 µM)	5.76 (≈ 13.3 µM)	17.2 (≈ 39.5 µM)	Cc1ccc(-c2nc3ncc(-c4nc5ccc(F)cc5[nH]4)cn3c2Nc2ccccc2)cc1
10.5 (≈ 20.5 µM)	7.38 (≈ 14.4 µM)	6.12 (≈ 11.9 µM)	9.43 (≈ 18.4 µM)	10.4 (≈ 20.3 µM)	19.8 (≈ 38.6 µM)	Fc1ccc2nc(-c3cnc4nc(-c5ccc(Oc6ccccc6)cc5)c(Nc5ccccc5)n4c3)[nH]c2c1
11.7 (≈ 22.2 µM)	12.2 (≈ 23.2 µM)	10.6 (≈ 20.2 µM)	9.32 (≈ 17.7 µM)	11.4 (≈ 21.8 µM)	15.4 (≈ 29.3 µM)	O=[N+]([O-])c1ccc2nc(-c3cnc4nc(-c5ccc(Br)cc5)c(Nc5ccccc5)n4c3)[nH]c2c1
5.33 (≈ 9.65 µM)	7.81 (≈ 14.1 µM)	9.33 (≈ 16.9 µM)	4.22 (≈ 7.64 µM)	9.61 (≈ 17.4 µM)	17.4 (≈ 31.6 µM)	O=[N+]([O-])c1ccc(-c2cnc(-c3cnc4nc(-c5ccc(Br)cc5)c(Nc5ccccc5)n4c3)[nH]2)cc1
1.15 (≈ 2.19 µM)	2.34 (≈ 4.45 µM)	1.11 (≈ 2.11 µM)	0.63 (≈ 1.2 µM)	4.21 (≈ 8.01 µM)	9.17 (≈ 17.5 µM)	Fc1ccc(-c2cnc(-c3cnc4nc(-c5ccc(Br)cc5)c(Nc5ccccc5)n4c3)[nH]2)cc1
3.11 (≈ 5.74 µM)	1.82 (≈ 3.36 µM)	1.89 (≈ 3.49 µM)	1.76 (≈ 3.25 µM)	4.28 (≈ 7.9 µM)	11.6 (≈ 21.5 µM)	Clc1ccc(-c2cnc(-c3cnc4nc(-c5ccc(Br)cc5)c(Nc5ccccc5)n4c3)[nH]2)cc1
8.11 (≈ 15.6 µM)	11.4 (≈ 22 µM)	10.8 (≈ 20.8 µM)	9.49 (≈ 18.2 µM)	11.7 (≈ 22.4 µM)	15.6 (≈ 29.8 µM)	Cc1ccc(-c2cnc(-c3cnc4nc(-c5ccc(Br)cc5)c(Nc5ccccc5)n4c3)[nH]2)cc1
1.33 (≈ 2.52 µM)	1.87 (≈ 3.55 µM)	0.94 (≈ 1.78 µM)	0.64 (≈ 1.21 µM)	1.92 (≈ 3.64 µM)	5.45 (≈ 10.3 µM)	Fc1ccc(-c2nnc(-c3cnc4nc(-c5ccc(Br)cc5)c(Nc5ccccc5)n4c3)o2)cc1
2.78 (≈ 6.01 µM)	3.65 (≈ 7.89 µM)	5.29 (≈ 11.4 µM)	5.47 (≈ 11.8 µM)	4.58 (≈ 9.9 µM)	15.3 (≈ 33.1 µM)	Cc1ccc(-c2nc3ncc(-c4nnc(-c5ccc(F)cc5)o4)cn3c2Nc2ccccc2)cc1
3.12 (≈ 5.63 µM)	4.45 (≈ 8.03 µM)	2.23 (≈ 4.02 µM)	3.35 (≈ 6.04 µM)	6.18 (≈ 11.1 µM)	11.2 (≈ 20.2 µM)	O=[N+]([O-])c1ccc(-c2nnc(-c3cnc4nc(-c5ccc(Br)cc5)c(Nc5ccccc5)n4c3)o2)cc1
2.34 (≈ 4.3 µM)	1.56 (≈ 2.87 µM)	3.16 (≈ 5.81 µM)	2.45 (≈ 4.51 µM)	5.37 (≈ 9.87 µM)	8.45 (≈ 15.5 µM)	Clc1ccc(-c2nnc(-c3cnc4nc(-c5ccc(Br)cc5)c(Nc5ccccc5)n4c3)o2)cc1
8.56 (≈ 16.4 µM)	7.64 (≈ 14.6 µM)	6.43 (≈ 12.3 µM)	5.31 (≈ 10.1 µM)	8.71 (≈ 16.6 µM)	13.6 (≈ 26 µM)	Cc1ccc(-c2nnc(-c3cnc4nc(-c5ccc(Br)cc5)c(Nc5ccccc5)n4c3)o2)cc1
16.4 (≈ 45 µM)	14.5 (≈ 39.8 µM)	3.65 (≈ 9.99 µM)	13.3 (≈ 36.5 µM)	1.22 (≈ 3.34 µM)	2.75 (≈ 7.53 µM)	CC1(C)S[C@@H]2[C@H](NC(=O)[C@H](N)c3ccc(O)cc3)C(=O)N2[C@H]1C(=O)O [AMOXICILLIN]
2.34 (≈ 5.16 µM)	17.2 (≈ 38 µM)	28.2 (≈ 62.1 µM)	33.9 (≈ 74.7 µM)	27.9 (≈ 61.6 µM)	128 (≈ 282 µM)	C=CC1=C(C(=O)O)N2C(=O)[C@@H](NC(=O)/C(=N\OCC(=O)O)c3csc(N)n3)[C@H]2SC1 [CEFIXIME]

SMILES	MIC (Escherichia coli) [µg/mL]	MIC (Pseudomonas aeruginosa) [µg/mL]	MIC (Klebsiella aerogenes) [µg/mL]	MIC (Staphylococcus aureus) [µg/mL]	MIC (Enterococcus faecalis) [µg/mL]	MIC (Priestia megaterium) [µg/mL]
CN[C@H](CC(C)C)C(=O)N[C@H]1C(=O)N[C@@H](CC(N)=O)C(=O)N[C@H]2C(=O)N[C@H]3C(=O)N[C@H](C(=O)N[C@H](C(=O)O)c4cc(O)cc(O)c4-c4cc3ccc4O)[C@H](O)c3ccc(c(Cl)c3)Oc3cc2cc(c3O[C@@H]2O[C@H](CO)[C@@H](O)[C@H](O)[C@H]2O[C@H]2C[C@](C)(N)[C@H](O)[C@H](C)O2)Oc2ccc(cc2Cl)[C@H]1O [VANCOMYCIN]	6.65 (≈ 4.59 µM)	23.5 (≈ 16.2 µM)	0.52 (≈ 0.359 µM)	2.75 (≈ 1.9 µM)	4.21 (≈ 2.9 µM)	6.37 (≈ 4.4 µM)
